Measurements: article PMC6086215 (Photoacoustics, 2018)

Legend:
[1] = Absolute fluorescence quantum yield; type: physicochemical; settings: Seronorm vs glucose solution
[2] = In vitro photoacoustic spectra and signal vs concentration in agar phantom; type: physicochemical; settings: in glucose solution 5.5% and serum; spectra 680–970 nm, step 5 nm
How it was run: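 Dyes were diluted in 5.5% glucose (plus 5% DMSO for the conjugate) or incubated 1 h at RT in human serum (HSA 47.8 g/L). Samples were loaded in PE-100 tubes in 2% agar phantoms and read at 21 MHz, 40 dB gain, persistence 3, 680–970 nm in 5 nm steps. Signals were normalized to diluted India ink. Peak signal was plotted against concentration and slopes (μM−1) compared. Data are mean ± SD.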

[3] = system: tumor, brain, lung, liver, kidneys, heart and spleen; assay: Ex vivo optical imaging of harvested organs and tumors; type: in vivo, BALB/c nu/nu mice; settings: 24 h post-injection, 200 nmol i.v., harvested organs, n = 5/group
How it was run: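 Nude mice bearing s.c. right-flank xenografts (5 million A431 or 2 million U-87MG cells, ~14 days) received 200 nmol test compound or parent dye in 0.2 mL i.v. via the tail vein (n=5/group). At the end, FITC-albumin (100 mg/kg i.v.) was given 5 min before sacrifice. Tumor and organs were excised for optical imaging, with tumor ROIs and no background correction.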

[4] = no reference given, cited from earlier work
U-87MG tumors = assay: Fluorescence microscopy of U-87MG tumor cryosections; type: in vivo, BALB/c nu/nu mice; settings: U-87MG tumors excised 24 h after injection
How it was run: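 U-87MG tumors were excised 24 h after i.v. test compound or parent dye, with FITC-albumin given 5 min before sacrifice to estimate permeability. Tumors were embedded in OCT, fresh-frozen in ice-cold isopentane, and cryosectioned. Probe and FITC distribution were viewed by fluorescence stereomicroscopy.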

[5] = system: U-87MG tumors (high αvβ3 expression); assay: In vivo photoacoustic imaging of tumor uptake, U-87MG xenograft; parameters: species or system BALB/c nu/nu mice; settings: U-87MG tumor bearing mice, n = 5/group

CC1(C)C(/C=C/C=C/C=C/C=C2\N(CCCCS(=O)(=O)O)c3ccc4ccccc4c3C2(C)C)=[N+](CCCCS(=O)(=O)[O-])c2ccc3ccccc3c21 [ICG, Indocyanine green]
increase of fluorescence efficiency in Seronorm compared to glucose solution [1]: 5 fold | maximum photoacoustic peak [2]: 800 nm | ex vivo optical imaging, organ distribution [3]: accumulated mainly in liver and kidney | blood half-life ([4]; in human): 3 to 5 min | photostability [4]: low photostability | solubility in aqueous media [4]: low solubility in aqueous media with strong tendency to form aggregates | microscopic fluorescence distribution in tumor cryosections (U-87MG tumors): only a patchy and weak signal | time of peak photoacoustic signal in tumor post-injection ([5]; 200 nmol i.v. tail vein): 15 min | photoacoustic signal reduction at 60 min compared to 15 min ([5]; 200 nmol i.v.): 70%
